Results published in ChEMBL document CHEMBL3822438, “Chlorin p6-Based Water-Soluble Amino Acid Derivatives as Potent Photosensitizers for Photodynamic Therapy” (J Med Chem, 2016).
In brackets after ≈: the same amount, converted by molar mass. Activity calls are given as the source filed them. The calls are words filed in the database; no cut-off is given here.

Columns and labels:
B16-F10 [1] = assay: Antitumor activity against B16F10 cells implanted in C57BL/6 mouse assessed as tumor growth inhibition at 2 mg/kg, iv administered for 2 hrs followed by irradiation with laser at 150 J/cm'2 for 10 mins; type: functional, organism-based
Outline: (§1)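 B16-F10 cells (2×10^4) inoculated subcutaneously into the right thigh of male C57BL/6 mice aged 6-8 weeks. Mice with tumours 6-8 mm in diameter were used, 5 per group. Irradiation at 678 nm diode laser, 250 mW/cm² for 10 min, 2 h after i.v. dosing. Tumour volume measured by caliper as (W²×L)/2. Survival recorded daily and analysed by Kaplan-Meier with log-rank test.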

B16-F10 [2] = assay: Antitumor activity against B16F10 cells implanted in C57BL/6 mouse assessed as survival time at 2 mg/kg, iv administered for 2 hrs followed by irradiation with laser at 150 J/cm'2 for 10 mins (reference value: 13 days); type: functional, organism-based; outline: as §1
[3] = Dark toxicity in mouse B16F10 cells assessed as cell viability after 48 hrs by cell counting kit-8 based spectrophotometric analysis; set-up: species or system B16-F10; conditions: mouse, B16F10 cells
Outline: (§2)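 CCK-8 dark toxicity. 5×10^3 cells seeded in 10% FBS medium (A375 in DMEM, B16-F10 in RPMI 1640). Exposed to graded compound concentrations for 48 h at 37 °C, kept in the dark. Fresh medium and CCK-8 added for 1.5 h, then absorbance read at 450 nm to give IC50. Ratio is dark IC50 over IC50 under light.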

[4] = Phototoxicity in mouse B16F10 cells assessed as cell viability after 24 hrs followed by irradiation with diode laser at 10 J/cm'2 measured after 24 hrs by cell counting kit-8 based spectrophotometric analysis; type: functional, B16-F10; conditions: Mus musculus, B16-F10, light or radiation study, 24 h
Outline: (§3)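 Phototoxicity by CCK-8. Cells loaded with a range of compound concentrations for 24 h at 37 °C, irradiated with a 678 nm diode laser at 10 J/cm², then incubated a further 24 h. Viability read as absorbance at 450 nm after 1.5 h with CCK-8.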

[5] = Ratio of IC50 for dark toxicity to IC50 for phototoxicity in mouse B16F10 cells by cell counting kit-8 based spectrophotometric analysis; set-up: species or system B16-F10; conditions: B16F10 cells, read-out: Ratio IC50; outline: as §2
[6] = Dark toxicity in human A375 cells assessed as cell viability after 48 hrs by cell counting kit-8 based spectrophotometric analysis; set-up: species or system A-375; conditions: human, A375 cells; outline: as §2
A-375 [7] = assay: Phototoxicity in human A375 cells assessed as cell viability after 24 hrs followed by irradiation with diode laser at 10 J/cm'2 measured after 24 hrs by cell counting kit-8 based spectrophotometric analysis; type: functional; conditions: Homo sapiens, A-375, light or radiation study, 24 h; outline: as §3
[8] = Ratio of IC50 for dark toxicity to IC50 for phototoxicity in human A375 cells; type: cell-based, A-375; conditions: A375 cells, read-out: Ratio IC50; outline: as §2
[9] = Aqueous solubility of the compound in PBS buffer at pH 7.4; type: physicochemical
B16-F10 [10] = assay: Phototoxicity in mouse B16F10 cells assessed as reduction in cell surviving fraction by irradiation with diode laser at 10 J/cm'2 after 24 hrs by cell counting kit-8 based spectrophotometric analysis; type: functional
Outline: (§4)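 Survival fraction after PDT. Cells held 24 h at 2 µM or 0.2 µM, irradiated at 678 nm with 10 J/cm², then cultured another 24 h. Viability measured by CCK-8 at 450 nm.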

A-375 [11] = assay: Phototoxicity in human A375 cells assessed as reduction in cell surviving fraction by irradiation with diode laser at 10 J/cm'2 after 24 hrs by cell counting kit-8 based spectrophotometric analysis; type: functional; outline: as §4
[12] = Dark toxicity in mouse B16F10 cells assessed as reduction in cell surviving fraction at 50 to 300 uM after 48 hrs by cell counting kit-8 based spectrophotometric analysis; conditions: b16-f10, 48 h
Outline: (§5)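 Survival fraction measured in the dark by CCK-8 after 48 h exposure at 37 °C to 300 µM or 50 µM. Cells were in 10% FBS medium (A375 in DMEM, B16-F10 in RPMI 1640). Viability read as absorbance at 450 nm after 1.5 h with CCK-8.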

A-375 [13] = assay: Dark toxicity in human A375 cells assessed as reduction in cell surviving fraction at 50 to 300 uM after 48 hrs by cell counting kit-8 based spectrophotometric analysis; conditions: a-375, 48 h; outline: as §5
B16-F10 [14] = assay: Phototoxicity in mouse B16F10 cells assessed as reduction in cell surviving fraction by irradiation with diode laser at 10 J/cm'2 at 5 uM after 24 hrs by cell counting kit-8 based spectrophotometric analysis; type: functional
Outline: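 B16-F10 cells exposed to 5 µM for 24 h, then given varying 678 nm laser light doses. After a further 24 h, survival fraction was read by CCK-8 absorbance at 450 nm.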

[15] = Dark toxicity in mouse B16F10 cells assessed as cell viability after 48 hrs by MTT assay; type: cell-based, B16-F10; conditions: mouse, B16F10 cells
Outline: (§6)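 B16-F10 cells in RPMI 1640 with 10% FBS. Dark arm: compound for 48 h. Light arm: compound for 24 h, then 678 nm diode laser at 10 J/cm², then a further 24 h. Read-out by MTT for 4 h, formazan dissolved in DMSO, absorbance at 490 nm. Ratio is dark IC50 over light IC50.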

[16] = (§7) Phototoxicity in mouse B16F10 cells assessed as cell viability after 24 hrs followed by irradiation with diode laser at 10 J/cm'2 measured after 24 hrs by MTT assay; type: functional, cell-based, B16-F10; conditions: Mus musculus, B16-F10, light or radiation study, 24 h; outline: as §6
B16-F10 [17] = assay: as §7; type: functional, cell-based; outline: as §6
[18] = Ratio of IC50 for dark toxicity to IC50 for phototoxicity in mouse B16F10 cells by MTT assay; type: cell-based, B16-F10; conditions: B16F10 cells, read-out: Ratio IC50; outline: as §6
[19] = Drug uptake in lysosomes of mouse B16F10 cells at 10 uM incubated in dark for 24 hrs by lyso tracker green dye based confocal microscopy; type: ADME, cell-based, Lysosome; conditions: b16-f10, 24 h
[20] = Drug uptake in mitochondria of mouse B16F10 cells at 10 uM incubated in dark for 24 hrs by mito tracker green FM dye based confocal microscopy; type: ADME; conditions: b16-f10, 24 h
[21] = Drug uptake in golgi apparatus of mouse B16F10 cells at 10 uM incubated in dark for 24 hrs by golgi tracker green dye based confocal microscopy; type: ADME, cell-based; conditions: b16-f10, 24 h
[22] = Drug uptake in endoplasmic reticulum of mouse B16F10 cells at 10 uM incubated in dark for 24 hrs by ER tracker green dye based confocal microscopy; type: ADME, cell-based; conditions: b16-f10, 24 h
[23] = Drug uptake in nucleus of mouse B16F10 cells at 10 uM incubated in dark for 24 hrs by confocal microscopy; type: ADME, cell-based; conditions: b16-f10, 24 h
B16-F10 [24] = assay: Induction of apoptosis in mouse B16F10 cells assessed as early apoptotic cells at 2 uM after 24 hrs followed by irradiation with diode laser at 10 J/cm'2 by alexa fluor 488 annexin V/PI double staining based flow cytometry (reference value: 0.08%); type: functional
B16-F10 [25] = assay: Induction of apoptosis in mouse B16F10 cells assessed as necrotic/late apoptotic cells at 2 uM after 24 hrs followed by irradiation with diode laser at 10 J/cm'2 by alexa fluor 488 annexin V/PI double staining based flow cytometry (reference value: 1.94%); type: functional
B16-F10 [26] = assay: Induction of apoptosis in mouse B16F10 cells assessed as early apoptotic cells at 5 uM after 24 hrs followed by irradiation with diode laser at 10 J/cm'2 by alexa fluor 488 annexin V/PI double staining based flow cytometry (reference value: 0.08%); type: functional
B16-F10 [27] = assay: Induction of apoptosis in mouse B16F10 cells assessed as necrotic/late apoptotic cells at 5 uM after 24 hrs followed by irradiation with diode laser at 10 J/cm'2 by alexa fluor 488 annexin V/PI double staining based flow cytometry (reference value: 1.94%); type: functional
B16-F10 [28] = assay: Induction of apoptosis in mouse B16F10 cells assessed as necrotic/late apoptotic cells after 24 hrs followed by irradiation with diode laser at 10 J/cm'2 by alexa fluor 488 annexin V/PI double staining based flow cytometry; type: functional, cell-based
B16-F10 [29] = assay: Antitumor activity against B16F10 cells implanted in C57BL/6 mouse assessed as tumor growth inhibition at 1 mg/kg, iv administered for 2 hrs followed by irradiation with laser at 150 J/cm'2 for 10 mins; type: functional, organism-based; outline: as §1
[30] = Antitumor activity against B16F10 cells implanted in C57BL/6 mouse assessed as survival time at 1 mg/kg, iv administered for 2 hrs followed by irradiation with laser at 150 J/cm'2 for 10 mins (reference value: 13 days); type: functional, B16-F10
[31] = Ratio of IC50 for test compound to IC50 for verteporfin for dark toxicity in mouse B16F10 cells by cell counting kit-8 based spectrophotometric analysis; set-up: species or system B16-F10; conditions: read-out: Ratio IC50
[32] = Ratio of IC50 for test compound to IC50 for verteporfin for dark toxicity in human A375 cells by cell counting kit-8 based spectrophotometric analysis; set-up: species or system A-375; conditions: read-out: Ratio IC50
[33] = Ratio of IC50 for dark toxicity to IC50 for phototoxicity in human A375 cells by CCK-8 assay

In the case of VERTEPORFIN, the TGI (B16-F10 [1]) is reported as “Active” and the MST (B16-F10 [2]) is reported as 18 days.
`CCC1=C(C)c2cc3[nH]c(cc4nc(c(C(=O)OC)c5[nH]c(cc1n2)c(C)c5C(=O)OC)C(CCC(=O)N[C@@H](CC(=O)O)C(=O)O)=C4C)[C@@]1(C)C3=CC=C(C(=O)OC)[C@H]1C(=O)OC` gave an IC50 at 48 h [3] of 271000 nM, an IC50 [4] of 2290 nM and a selectivity ratio [5] of 118. The IC50 at 48 h [6] was > 300000 nM, the IC50 (A-375 [7]) was 3020 nM and the selectivity ratio [8] was > 99.3.
For `CCC1=C(C)c2cc3[nH]c(cc4nc(c(C(=O)OC)c5[nH]c(cc1n2)c(C)c5C(=O)OC)C(CCC(=O)O)=C4C)[C@@]1(C)C3=CC=C(C(=O)OC)[C@H]1C(=O)OC`, the IC50 at 48 h [3] was 15300 nM, the IC50 [4] was 920 nM and the selectivity ratio [5] was 16.7. The IC50 at 48 h [6] was 22800 nM, the IC50 (A-375 [7]) was 1470 nM and the selectivity ratio [8] was 15.5.
With `C=Cc1c(C)c2cc3nc(c(C(=O)OC)c4[nH]c(cc5nc(cc1[nH]2)C(C)=C5CC)c(C)c4C(=O)OC)[C@@H](CCC(=O)N[C@@H](CC(=O)O)C(=O)O)[C@@H]3C` the solubility [9] was 41.7 µM (≈ 30.3 µg/mL), the IC50 at 48 h [3] was > 300000 nM and the IC50 [4] was 680 nM. For the same molecule, the selectivity ratio [5] was > 441, the IC50 at 48 h [6] was > 300000 nM and the IC50 (A-375 [7]) was 980 nM. For the same molecule, the selectivity ratio [8] was > 306, the Activity (B16-F10 [10]) was “Dose-dependent effect” and the Activity (A-375 [11]) was “Dose-dependent effect”. For the same molecule, the Activity [12] was “Non-toxic”, the Activity (A-375 [13]) was “Non-toxic” and the Activity (B16-F10 [14]) was “Active”. The IC50 at 48 h [15] was > 300000 nM, the IC50 [16] was 750 nM and the Activity (B16-F10 [17]) was “Dose-dependent effect”. The selectivity ratio [18] was > 400, the Drug uptake [19] was “Active” and the Drug uptake [20] was “Active”. The Drug uptake [21] was “Active”, the Drug uptake [22] was “Active” and the Drug uptake [23] was “Not Active”. The Activity (B16-F10 [24]) was 0.3%, the Activity (B16-F10 [25]) was 68.23% and the Activity (B16-F10 [26]) was 5.61%. The Activity (B16-F10 [27]) was 82.05%, the Activity (B16-F10 [28]) was “Dose-dependent effect” and the TGI (B16-F10 [29]) was “Active”. The MST [30] was 21 days, the selectivity ratio [31] was > 8.3 and the selectivity ratio [32] was > 8.3. The selectivity ratio [33] was > 306.
